Measured values reported in ChEMBL document CHEMBL4138204, “Polyoxygenated Steroids from the Sponge Clathria gombawuiensis” (J Nat Prod, 2017).
Activity calls are given as the source filed them. The rule behind the calls is not given here.

Experiments:
Escherichia coli = assay: Antibacterial activity against Escherichia coli ATCC 35270 measured after 24 hrs; format: functional; conditions: ATCC 35270, 24 h
Aspergillus fumigatus = assay: Antifungal activity against Aspergillus fumigatus HIC 6094 measured after 48 to 72 hrs; format: functional
Mus musculus [1] = species on record: Mus musculus; assay: Activation of AMPKalpha in differentiated mouse 3T3L1 cells assessed as increase in 2-NBDG uptake at 20 uM by fluorescence microscopic analysis
How it was run: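 Differentiated 3T3-L1 adipocytes were treated with 20 μM compound or 100 nM insulin as a positive control, then exposed to 2-NBDG as the fluorescent glucose analogue. Uptake was imaged by fluorescence microscopy as green signal inside the cells.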

Trichophyton rubrum = assay: Antifungal activity against Trichophyton rubrum IFO 9185 measured after 48 to 72 hrs; format: functional
A549 = assay: Cytotoxicity against human A549 cells after 72 hrs by MTT assay; format: functional, cell-based; conditions: A549, 72 h
Mus musculus [2] = species on record: Mus musculus; assay: Activation of AMPKalpha in differentiated mouse 3T3L1 cells assessed as increase in 2-NBDG uptake pretreated for 30 mins followed by 2-NBDG addition measured after 1 hr by fluorescence assay
How it was run: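 2-NBDG uptake in differentiated 3T3-L1 adipocytes. Cells got compounds at several concentrations, or 100 nM insulin as a positive control. After 1 h incubation, fluorescence was read at ex/em 450/535 nm. Mean ± SD (n = 3), compared with vehicle by ANOVA.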

[3] = target: Sodium/potassium-transporting ATPase; assay: Inhibition of potassium-activated sodium/potassium ATPase in human placenta using 3-Omethylfluorescein phosphate as substrate measured for 90 secs by fluorescence assay
C2C12 [4] = assay: Activation of AMPKalpha phosphorylation at Thr172 in mouse C2C12 cells at 20 uM after 30 mins by Western blot analysis; format: cell-based
How it was run: (§1)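 Differentiated mouse C2C12 skeletal myoblasts were given compounds at 20 μM, or Aicar (0.2 mM, AMPK activator), for 30 min. pAMPK (Thr172) and pACC (Ser79) were quantified by Western blot. Mean ± SD of 2–4 independent experiments, compared with vehicle by ANOVA.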

K562 = assay: Cytotoxicity against human K562 cells after 72 hrs by MTT assay; format: functional, cell-based; conditions: K562, 72 h
[5] = system: Trichophyton mentagrophytes; assay: Antifungal activity against Trichophyton mentagrophytes IFO 40996 measured after 48 to 72 hrs; format: functional
[6] = Inhibition of isocitrate lyase (unknown origin)
C2C12 [7] = assay: Activation of AMPKalpha in mouse C2C12 cells assessed as increase in phosphorylation of ACC at Ser79 at 20 uM after 30 mins by Western blot analysis; format: cell-based; how it was run: as §1
Bacillus spizizenii = assay: Antibacterial activity against Bacillus subtilis ATCC 6633 measured after 24 hrs; format: functional; conditions: ATCC 6633, 24 h
Staphylococcus aureus = assay: Antibacterial activity against Staphylococcus aureus ATCC 6538P measured after 24 hrs; format: functional
Candida albicans = assay: Antifungal activity against Candida albicans ATCC 10231 measured after 48 to 72 hrs; format: functional
Salmonella typhimurium = assay: Antibacterial activity against Salmonella enterica ATCC 14028 measured after 24 hrs; format: functional, Salmonella enterica subsp. enterica serovar Typhimurium; conditions: ATCC 14028, 24 h
Kocuria rhizophila = assay: Antibacterial activity against Kocuria rhizophila NBRC 12708 measured after 24 hrs; format: functional; conditions: NBRC 12708, 24 h
Proteus hauseri = assay: Antibacterial activity against Proteus hauseri NBRC 3851 measured after 24 hrs; format: functional; conditions: NBRC 3851, 24 h
[8] = Inhibition of recombinant sortase A (unknown origin) using Dabcyl-QALPETGEE-Edans as substrate measured after 1 hr by fluorescence assay; set-up: species or system Bacteria
C2C12 [9] = assay: Activation of AMPKalpha phosphorylation at Thr172 in mouse C2C12 cells at 5 to 20 uM after 30 mins in presence of AMPK inhibitor dorsomorphin by Western blot analysis; format: cell-based
How it was run: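 C2C12 myoblasts were exposed to compound at 5, 10 and 20 μM for 30 min, with compound C pretreatment used to test AMPK dependence. pAMPK (Thr172) was measured by Western blot. Mean ± SD (n = 3), compared with control.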

| Structure (SMILES) | MIC (Escherichia coli) | MIC (Aspergillus fumigatus) | Activity (Mus musculus [1]) | MIC (Trichophyton rubrum) | IC50 (A549) | Activity (Mus musculus [2]) | IC50 [3] | Activity (C2C12 [4]) | IC50 (K562) | MIC [5] | IC50 [6] | Activity (C2C12 [7]) | MIC (Bacillus spizizenii) | MIC (Staphylococcus aureus) | MIC (Candida albicans) | MIC (Salmonella typhimurium) | MIC (Kocuria rhizophila) | MIC (Proteus hauseri) | IC50 [8] | Activity (C2C12 [9]) |
| --- | --- | --- | --- | --- | --- | --- | --- | --- | --- | --- | --- | --- | --- | --- | --- | --- | --- | --- | --- | --- |
| CC(C)[C@H](C)[C@@H](O)[C@H](O)[C@@H](C)[C@H]1CC(=O)[C@@H]2[C@@H]3[C@@H](O)[C@H](O)[C@H]4[C@H](O)[C@@H](O)CC[C@]4(C)[C@H]3CC[C@]12C | > 128 µM | > 128 µM | Active | > 128 µM | > 10 µM | Dose-dependent effect | > 128 µM | Active | > 10 µM | > 128 µM | > 128 µM | Active | > 128 µM | > 128 µM | > 128 µM | > 128 µM | > 128 µM | > 128 µM | > 128 µM | – |
| CC(C)C[C@H](O)C[C@@H](C)[C@H]1CC(=O)[C@@H]2[C@@H]3[C@@H](O)[C@H](O)[C@H]4[C@H](O)[C@@H](O)CC[C@]4(C)[C@H]3CC[C@]12C | > 128 µM | > 128 µM | – | > 128 µM | > 10 µM | – | > 128 µM | Active | > 10 µM | > 128 µM | > 128 µM | Active | > 128 µM | > 128 µM | > 128 µM | > 128 µM | > 128 µM | > 128 µM | > 128 µM | – |
| CC(C)[C@H](C)[C@@H](O)[C@H](O)[C@@H](C)[C@H]1CC(=O)[C@@H]2[C@@H]3[C@@H](OS(=O)(=O)O)[C@H](O)[C@H]4[C@H](O)[C@@H](O)CC[C@]4(C)[C@H]3CC[C@]12C | > 128 µM | > 128 µM | – | > 128 µM | > 10 µM | – | > 128 µM | Active | > 10 µM | > 128 µM | > 128 µM | Active | > 128 µM | > 128 µM | > 128 µM | > 128 µM | > 128 µM | > 128 µM | > 128 µM | – |
| CC(C)[C@@H](CC[C@@H](C)[C@H]1CC(=O)[C@@H]2[C@@H]3[C@@H](O)[C@H](O)[C@H]4C[C@@H](O)CC[C@]4(C)[C@H]3CC[C@]12C)[C@@H](C)O | > 128 µM | > 128 µM | Active | > 128 µM | > 10 µM | Dose-dependent effect | > 128 µM | Active | > 10 µM | > 128 µM | > 128 µM | Active | > 128 µM | > 128 µM | > 128 µM | > 128 µM | > 128 µM | > 128 µM | > 128 µM | – |
| CC(C)[C@H](C)[C@@H](O)[C@H](O)[C@@H](C)[C@H]1CC(=O)[C@H]2[C@@H]3[C@@H](O)[C@H](O)[C@H]4[C@H](O)[C@@H](O)CC[C@]4(C)[C@H]3CC[C@]12C | > 128 µM | > 128 µM | Active | > 128 µM | > 10 µM | Dose-dependent effect | > 128 µM | Active | > 10 µM | > 128 µM | > 128 µM | Active | > 128 µM | > 128 µM | > 128 µM | > 128 µM | > 128 µM | > 128 µM | > 128 µM | inactive |
| CC(C)C[C@@H](O)[C@H](O)[C@@H](C)[C@H]1CC(=O)[C@@H]2[C@@H]3[C@@H](O)[C@H](O)[C@H]4[C@H](O)[C@@H](O)CC[C@]4(C)[C@H]3CC[C@]12C | > 128 µM | > 128 µM | Active | > 128 µM | > 10 µM | Dose-dependent effect | > 128 µM | Active | > 10 µM | > 128 µM | > 128 µM | Active | > 128 µM | > 128 µM | > 128 µM | > 128 µM | > 128 µM | > 128 µM | > 128 µM | – |
| CC(C)[C@H](C)[C@@H](O)C[C@@H](C)[C@H]1CC(=O)[C@H]2[C@@H]3[C@@H](O)[C@H](O)[C@H]4[C@H](O)[C@@H](O)CC[C@]4(C)[C@H]3CC[C@]12C | > 128 µM | > 128 µM | Active | > 128 µM | > 10 µM | Dose-dependent effect | > 128 µM | Active | > 10 µM | > 128 µM | > 128 µM | Active | > 128 µM | > 128 µM | > 128 µM | > 128 µM | > 128 µM | > 128 µM | > 128 µM | – |
